Active and inactive are the calls of the source. The rule behind the calls is not given here.

Data set [1] deals with HK-2. The data set can be described thus: Inhibition of TGFbeta1-induced epithelial-mesenchymal transition in human HK2 cells assessed as reduction in fibronectin release at 30 uM measured after 36 hrs by ELISA. The format is functional, cell-based.
For data set [2], the system named is HK-2. The data set can be described thus: Inhibition of TGFbeta1-induced epithelial-mesenchymal transition in human HK2 cells assessed as reduction in alpha-SMA expression at 30 uM measured after 36 hrs by Western blot analysis. The format is functional, cell-based. For orientation: In western blotting, separated proteins are transferred to a membrane and probed.

Data set [3] has as its target T1, Short transient receptor potential channel 6 (Mus musculus, UniProt Q61143).
T1 sequence (Q61143 whole entry): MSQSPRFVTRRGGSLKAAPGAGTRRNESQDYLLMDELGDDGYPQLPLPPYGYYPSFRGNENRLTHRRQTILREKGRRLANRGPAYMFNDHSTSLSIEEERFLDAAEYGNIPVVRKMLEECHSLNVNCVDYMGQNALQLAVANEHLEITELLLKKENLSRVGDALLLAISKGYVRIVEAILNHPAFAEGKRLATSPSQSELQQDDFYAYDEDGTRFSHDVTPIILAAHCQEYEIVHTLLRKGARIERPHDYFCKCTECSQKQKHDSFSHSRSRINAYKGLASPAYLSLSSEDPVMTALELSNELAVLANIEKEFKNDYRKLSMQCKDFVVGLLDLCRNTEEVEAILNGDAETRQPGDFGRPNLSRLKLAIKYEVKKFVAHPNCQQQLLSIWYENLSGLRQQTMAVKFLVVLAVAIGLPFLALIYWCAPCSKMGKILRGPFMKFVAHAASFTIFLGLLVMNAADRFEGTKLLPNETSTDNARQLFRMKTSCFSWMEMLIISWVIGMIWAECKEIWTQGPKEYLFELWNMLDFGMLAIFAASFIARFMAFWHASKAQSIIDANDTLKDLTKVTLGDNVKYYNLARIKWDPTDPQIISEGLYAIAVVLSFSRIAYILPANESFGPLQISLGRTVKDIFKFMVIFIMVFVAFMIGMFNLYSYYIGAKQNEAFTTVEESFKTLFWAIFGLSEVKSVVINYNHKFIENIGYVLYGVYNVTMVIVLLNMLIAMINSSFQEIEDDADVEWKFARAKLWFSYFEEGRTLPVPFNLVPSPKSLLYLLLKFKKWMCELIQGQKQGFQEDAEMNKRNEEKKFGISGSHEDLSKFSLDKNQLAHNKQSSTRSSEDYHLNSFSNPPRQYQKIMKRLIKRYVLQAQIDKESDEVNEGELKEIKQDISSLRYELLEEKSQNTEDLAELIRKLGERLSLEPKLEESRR
In words: Inhibition of mouse TRPC6 expressed in HEK293 cells assessed as reduction in M085-induced intracellular calcium flux pretreated for 5 mins followed by M085 addition measured after 300 secs by Fluo-8AM dye based FLIPR assay. The format is cell-based. The procedure, abridged: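 HEK-293 cells stably expressing mouse TRPC6, on poly-D-lysine plates (~20 000 cells/well), cultured 6 h. Loaded with 4 μM Fluo-8/AM for 45 min, washed. FLIPR read: baseline 30 s, then compound or vehicle 5 min, then M085 (1 μM). Signal expressed as F/F0; AUC over 300 s after M085 used for concentration–response. Twice, each in triplicate.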
(In general: A change in cytosolic calcium serves as a functional read-out for many receptors and channels.)

Data set [4] concerns HK-2. The data set can be described thus: Inhibition of TGFbeta1-induced epithelial-mesenchymal transition in human HK2 cells assessed as reversal of spindle-like morphology at 30 uM measured after 36 hrs. The format is functional, cell-based. The procedure, abridged: (§1)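 HK-2 cells kept in RPMI 1640 with 2 mg/mL NaHCO3, 10% FBS and 10 mM HEPES, then seeded at 6000 (96-well) or 40 000 (12-well) cells/well. Treated in serum-free medium with TGF-β1 (5 ng/mL), with or without test agent, for 36 h. Morphology scored as cell length/width ratio (n = 40). Run twice, each in duplicate.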

The subject of data set [5] is HK-2. The data set can be described thus: Inhibition of TGFbeta1-induced epithelial-mesenchymal transition in human HK2 cells assessed as reduction in alpha-SMA expression measured after 36 hrs by Western blot analysis. The format is functional, cell-based.
Data set [6] relates to HK-2. The data set can be described thus: Effect on basal alpha-SMA expression in human HK2 cells at 1 uM after 36 hrs by Western blot analysis. The format is ADME, cell-based. To be noted: hk-2, 36 h.
The subject of data set [7] is HK-2. In words: Inhibition of TGFbeta1-induced epithelial-mesenchymal transition in human HK2 cells assessed as reduction in fibronectin release measured after 36 hrs by ELISA. The format is functional, cell-based. A general note: An ELISA detects its analyte on a solid surface through an enzyme-linked reagent.
Data set [8] concerns HK-2. The data set can be described thus: Effect on morphological changes in human HK2 cells at 1 uM measured after 36 hrs. To be noted: hk-2, 36 h. The format is ADME, cell-based.
Data set [9] relates to HK-2. The data set can be described thus: Inhibition of TGFbeta1-induced epithelial-mesenchymal transition in human HK2 cells assessed as reversal of spindle-like morphology measured after 36 hrs. The format is functional, cell-based. In short, it runs like this: as §1

A word on the IC50: it is the concentration that inhibits the measured activity by half. Regarding `COc1cc(C(=O)OC[C@H]2O[C@@H](OC/C(C#N)=C/CO)[C@H](O)[C@@H](O)[C@@H]2O)ccc1O`, the inhibition result with HK-2 [1], in the data set on HK-2 [2] and in the data set with HK-2 [4] was “Active” each time. In [3], the IC50 stood at 25.6 µM.

As to `Cl.Cl.N#Cc1ccc(O[C@@H]2c3ccccc3C[C@H]2N2CCC[C@@H](N)C2)c(Cl)c1`, the inhibition result in the data set with HK-2 [5], in the data set with HK-2 [7] and with HK-2 [9] was “Dose-dependent effect” throughout. In addition, the Activity entry in the data set on HK-2 [6] and in the data set with HK-2 [8] was “Non-Toxic” in each case.

As to `N#C/C(=C\CO)CO[C@@H]1O[C@H](COC(=O)c2ccc(O)cc2)[C@@H](O)[C@H](O)[C@H]1O`, the inhibition result in the data set with HK-2 [1], in the data set on HK-2 [2] and in the data set on HK-2 [4] was “Active” throughout. Besides, in data set [3], the IC50 turned out to be 24.5 µM.

Source of the values: ChEMBL document CHEMBL4251667, “Ribemansides A and B, TRPC6 Inhibitors from Ribes manshuricum That Suppress TGF-β1-Induced Fibrogenesis in HK-2 Cells” (J Nat Prod, 2018).
